Test results published in paper PMC9996623 (ACS Omega, 2023).

What was measured:
[1] = target: HIV-1 integrase (Human immunodeficiency virus type 1 group M subtype B, UniProt P04585); assay: HIV-1 integrase strand transfer; type: biochemical; settings: for inhibition at 10 µM: read-out: %ST inhibition (percentage inhibition of strand transfer activity of integrase enzyme), 10 μM dose, WT (wild-type) integrase; for fold increase in %ST inhibition compared to 10a: versus 10a
[2] = tested on: TZM-bl cells; assay: MTT cytotoxicity assay on TZM-bl cells; type: cell-based; settings: IC50 values at 48 h, 3.125 to 200 μM
In short: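 Medium with compound removed; MTT reagent (5 mg/mL) added for 4 h; formazan dissolved in DMSO with shaking; absorbance read at 570 nm against a 630 nm reference. Percent viability plotted versus concentration.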

inhibition at 10 µM [1] [%]	Compound	also measured
39.3	COc1ccc(-c2ccc3c(-c4ccccc4)cn(C)c3n2)cc1 [11a, 6-(4-Methoxyphenyl)-1-methyl-3-phenyl-1H-pyrrolo[2,3-b]pyridine]	fold increase in %ST inhibition compared to 10a ([1]; 10 μM dose): ~2 fold
51.7	Cc1ccc(-c2ccc3c(-c4ccccc4)cn(C)c3n2)cc1 [11b, 1-Methyl-3-phenyl-6-(p-tolyl)-1H-pyrrolo[2,3-b]pyridine]	
36.4	Cn1cc(-c2ccccc2)c2ccc(-c3cc(C(F)(F)F)cc(C(F)(F)F)c3)nc21 [11c, 6-(3,5-Bis(trifluoromethyl)phenyl)-1-methyl-3-phenyl-1H-pyrrolo[2,3-b]pyridine]	
72	COc1ccc(-c2ccc3c(-c4ccc(F)cc4F)cn(C)c3n2)cc1 [11d, 3-(2,4-Difluorophenyl)-6-(4-methoxyphenyl)-1-methyl-1H-pyrrolo[2,3-b]pyridine]	
41.6	Cn1cc(-c2ccccc2)c2ccc(-c3ccsc3)nc21 [11e, 1-Methyl-3-phenyl-6-(thiophen-3-yl)-1H-pyrrolo[2,3-b]pyridine]	
71	Cn1cc(-c2ccc3c(c2)OCO3)c2ccc(-c3ccncc3)nc21 [11f, 3-(Benzo[d][1,3]dioxol-5-yl)-1-methyl-6-(pyridin-4-yl)-1H-pyrrolo[2,3-b]pyridine]	fold increase in %ST inhibition comparing 10h and 11f ([1]; 10 μM dose, versus 10h): ~1.3 fold; IC50 in TZM-bl [2]: minimal cytotoxicity
15.9	COc1ccc(Cn2cc(-c3ccsc3)c3ccc(-c4ccncc4)nc32)cc1 [12a, 1-(4-Methoxybenzyl)-6-(pyridin-4-yl)-3-(thiophen-3-yl)-1H-pyrrolo[2,3-b]pyridine]	
24.1	COc1ccc(Cn2cc(-c3ccc4c(c3)OCO4)c3ccc(-c4ccc5ccccc5c4)nc32)cc1 [12b, 3-(Benzo[d][1,3]dioxol-5-yl)-1-(4-methoxybenzyl)-6-(naphthalen-2-yl)-1H-pyrrolo[2,3-b]pyridine]	
82	Cc1nnc(C(=O)NC(C)(C)c2nc(C(=O)NCc3ccc(F)cc3)c(O)c(=O)n2C)o1 [RAL, Raltegravir, reference compound]	

The remaining lines, values behind:

Compound	inhibition at 10 µM [1] [%]	also measured
Cn1cc(-c2ccccc2)c2ccc(Cl)nc21 [10a, 6-Chloro-1-methyl-3-phenyl-1H-pyrrolo[2,3-b]pyridine]	14	
Cc1ccc(-c2cn(C)c3nc(Cl)ccc23)cc1 [10b, 6-Chloro-1-methyl-3-(p-tolyl)-1H-pyrrolo[2,3-b]pyridine]	41	fold increase in %ST inhibition compared to 10a ([1]; 10 μM dose): ~3 fold
Cc1cccc(-c2cn(C)c3nc(Cl)ccc23)c1 [10c, 6-Chloro-1-methyl-3-(m-tolyl)-1H-pyrrolo[2,3-b]pyridine]	19.4	
COc1ccc(-c2cn(C)c3nc(Cl)ccc23)cc1 [10d, 6-Chloro-3-(4-methoxyphenyl)-1-methyl-1H-pyrrolo[2,3-b]pyridine]	56	
Cn1cc(-c2ccc(F)cc2)c2ccc(Cl)nc21 [10e, 6-Chloro-3-(4-fluorophenyl)-1-methyl-1H-pyrrolo[2,3-b]pyridine]	38.3	
Cn1cc(-c2cc(C(F)(F)F)cc(C(F)(F)F)c2)c2ccc(Cl)nc21 [10f, 3-(3,5-Bis(trifluoromethyl)phenyl)-6-chloro-1-methyl-1H-pyrrolo[2,3-b]pyridine]	48.3	
Cn1cc(-c2ccc3c(c2)OCO3)c2ccc(Cl)nc21 [10h, 3-(Benzo[d][1,3]dioxol-5-yl)-6-chloro-1-methyl-1H-pyrrolo[2,3-b]pyridine]	54	
